Entries after “also recorded” stand apart in the source; their conditions may differ. Where no end group is shown, it is not given here.
Test system: A549 cells
Assay: Cytotoxicity assay
Format: cell-based, human
Summary of the method: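 A549 cells (ATCC) seeded in 96-well plates at 5 × 10^3 cells per mL, grown 24 h. Medium replaced with matched concentrations (up to 160 μg mL−1) of free drug or peptide-nanocage-encapsulated drug (pH 8.09). Nanocages were made by emulsifying drug in chloroform into 1 mM peptide/PBS pH 7.4. After 24 h, CCK-8 added for 3 h; OD 450 nm read. Viability = (ODtest − ODblank)/(ODcontrol − ODblank) × 100%.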

Compound | cell survival rate (160 μg mL^−1, 24 h culture, CCK-8, OD 450 nm) | cytotoxicity (in words) (24 h culture, CCK-8)
CC(=O)O[C@H]1C(=O)[C@@]2(C)[C@H]([C@H](OC(=O)c3ccccc3)[C@]3(O)C[C@H](OC(=O)[C@H](O)[C@@H](NC(=O)c4ccccc4)c4ccccc4)C(C)=C1C3(C)C)[C@]1(OC(C)=O)CO[C@@H]1C[C@@H]2O [PTX, Paclitaxel, reference compound] | approximately 60% | –
GNNQQNYPKKPGNNQQNY [GSLP, GNNQQNY-PKKP-GNNQQNY] | – | not concentration-dependent toxic; also recorded: do not exhibit cytotoxicity
